PAFAH1B2 FP inh: blocks human PAF acetylhydrolase 1b catalytic subunit 2 | recombinant PAFAH1B2, FP-rhodamine activity probe, fluorescence polarization | inhibition, % at 3.39 µM | 1.2% of 340,000 active | AID 492953;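 active = inhibition above the mean of all tested compounds plus 3 SD, cut at about 24% in these data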
PAFAH2 inh: inhibitors of human PAFAH2; Q99487; recombinant PAFAH2, FP-rhodamine activity probe, fluorescence polarization; inhibition, % at 3.39 µM; 0.99% of 340,000 active;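 active = inhibition above the mean over all tested compounds plus 3 SD, cut at about 30% in these data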;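 also: inhibitors block probe labeling of enzyme so polarization drops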
ABHD4 inh: inhibitors of mouse ABHD4 | Q8VD66 | purified mABHD4, FP-Rh probe fluorescence polarization | inhibition, % at 8.92 µM | 0.54% of 370,000 active | AID 720543;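 active = inhibition exceeding the mean over every tested compound plus 3 SD, cut at about 30% in these data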
Target sequence (Q8VD66 whole entry, looked up): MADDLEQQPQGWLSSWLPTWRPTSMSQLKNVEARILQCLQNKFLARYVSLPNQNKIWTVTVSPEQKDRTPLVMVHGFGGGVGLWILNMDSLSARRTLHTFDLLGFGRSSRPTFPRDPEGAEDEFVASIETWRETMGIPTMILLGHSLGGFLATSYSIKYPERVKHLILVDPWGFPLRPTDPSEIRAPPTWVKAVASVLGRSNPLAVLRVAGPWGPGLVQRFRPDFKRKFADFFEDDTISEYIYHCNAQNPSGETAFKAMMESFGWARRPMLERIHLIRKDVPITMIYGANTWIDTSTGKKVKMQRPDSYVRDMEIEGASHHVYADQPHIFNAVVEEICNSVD
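Assay system: mouse ABHD4 enzyme, wild type / Also added: fluorescent activity-based probe FP-Rh / Doses: single nominal dose of 8.92 µM, 0.89% DMSO final / Timing: 45 min compound pre-incubation plus 60 min probe step, 25 °C / Signal: FP readout, ex 525 nm / em 598 nm / Control set: S159A mutant/DMSO as 100%, compound-well median as 0%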
pPAFAH FP inh: pPAFAH (human) enzyme inhibition; recombinant pPAFAH, FP-rhodamine probe fluorescence polarization; 1.5% of 330,000 active; inhibition, % at 3.39 µM; Q13093;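 active = inhibition above the mean inhibition across the screen plus 3 SD, cut at about 25% in these data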;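 also: inhibitors block binding of the rhodamine activity-based probe so polarization drops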
HTRA1 inh: blocks human HTRA1 serine peptidase; Q92743; recombinant HTRA1, FP-rhodamine activity-based probe, fluorescence polarization; inhibition, % at 5.96 µM; 0.5% of 340,000 active; AID 504803; in the data active = inhibition above about 36%
PAFAH1B3 FP inh: blocks human PAF acetylhydrolase 1B catalytic subunit 3; Q15102; recombinant PAFAH1B3, FP-rhodamine probe, fluorescence polarization; inhibition, % at 3.39 µM; 0.28% of 340,000 active; AID 492972;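 active = inhibition above the screen-wide average of all tested compounds plus 3 SD, cut at about 25% in these data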
Target sequence (Q15102 whole entry, looked up): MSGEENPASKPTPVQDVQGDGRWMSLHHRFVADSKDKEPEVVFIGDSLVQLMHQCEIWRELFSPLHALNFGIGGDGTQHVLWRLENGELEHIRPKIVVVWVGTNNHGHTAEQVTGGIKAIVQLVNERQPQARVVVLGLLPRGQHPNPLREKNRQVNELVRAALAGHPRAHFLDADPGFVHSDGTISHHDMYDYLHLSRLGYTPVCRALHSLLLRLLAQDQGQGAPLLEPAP
A number is an active result. Shown are actives, neighbours in structure and some others; about 2.8% of the full set was active somewhere.

How did COc1ccc(CN2C(=O)NC(=O)/C(=C\c3ccco3)C2=O)cc1 do in these assays?
PAFAH1B2 FP inh: inactive; PAFAH2 inh: inactive; ABHD4 inh: inactive; pPAFAH FP inh: inactive; HTRA1 inh: inactive; PAFAH1B3 FP inh: inactive

How did O=C(NCCN1CCC2(CC1)C(=O)NCN2c1ccccc1)c1ccccc1C(F)(F)F do in these assays?
ABHD4 inh: inactive

Results for O=C(NCCN1CCC2(CC1)C(=O)NCN2c1ccccc1)c1ccc(F)cc1F ?
ABHD4 inh: inactive

What do the screens show for `Nc1ccc2cc(Br)ccc2c1`?
PAFAH1B2 FP inh: 54.2; PAFAH2 inh: inactive; ABHD4 inh: inactive; pPAFAH FP inh: inactive; HTRA1 inh: inactive; PAFAH1B3 FP inh: inactive

Results for COC(=O)C1=C(c2ccc(C(C)=O)cc2)C[C@@H]2CC[C@H]1N2C(=O)NCc1ccc(C(F)(F)F)cc1 ?
PAFAH1B2 FP inh: 35.4; PAFAH2 inh: inactive; pPAFAH FP inh: inactive; HTRA1 inh: inactive; PAFAH1B3 FP inh: inactive

What do the screens show for `CCc1ccc2nc(N3CCC(C(=O)N4CCC5(CC4)OCCO5)CC3)sc2c1`?
PAFAH1B2 FP inh: inactive; PAFAH2 inh: inactive; ABHD4 inh: inactive; pPAFAH FP inh: 28.6; HTRA1 inh: inactive; PAFAH1B3 FP inh: inactive

What do the screens show for `N#CC1c2ccccc2-n2nncc2CN1C(=O)c1cccnc1` (stereo unspecified)?
ABHD4 inh: inactive

How did COC(=O)C1=C(c2ccc(OC(F)(F)F)cc2)C[C@@H]2CC[C@H]1N2C(=O)NCCNC(C)=O do in these assays?
PAFAH1B2 FP inh: inactive; PAFAH2 inh: inactive; ABHD4 inh: inactive; pPAFAH FP inh: inactive; HTRA1 inh: inactive; PAFAH1B3 FP inh: inactive

What do the screens show for `CC(C)C(NC(=O)OCc1ccccc1)P(=O)(Oc1ccccc1)Oc1ccccc1` (stereo unspecified)?
ABHD4 inh: inactive

How did CC(C)n1c(O)c(C2c3cc(Cl)ccc3Oc3[nH]c(=O)n(C(C)C)c(=O)c32)c(=O)[nH]c1=O (stereo unspecified) do in these assays?
PAFAH1B2 FP inh: 38.8; PAFAH2 inh: inactive; HTRA1 inh: inactive; PAFAH1B3 FP inh: inactive

How did Cc1ccc(OC(=O)N(C)C[C@H]2OCc3cnnn3CCCC(=O)N([C@H](C)CO)C[C@H]2C)cc1 do in these assays?
ABHD4 inh: inactive

Results for Cc1ccc(-c2nc3ccc(Cl)cc3n2OC(=O)N(C)C)cc1 ?
PAFAH1B2 FP inh: 61.8; PAFAH2 inh: inactive; ABHD4 inh: inactive; pPAFAH FP inh: inactive; HTRA1 inh: inactive; PAFAH1B3 FP inh: inactive

Results for Cn1c(O)c(/C=C2\N=c3ccccc3=C2CCNC(=S)NC2CC2)c(=O)n(C)c1=O ?
PAFAH1B2 FP inh: 56.1; PAFAH2 inh: inactive; ABHD4 inh: inactive; pPAFAH FP inh: inactive; HTRA1 inh: inactive; PAFAH1B3 FP inh: inactive

What do the screens show for `COc1ccc(CN2C(=O)NC(=O)/C(=C/c3ccc([N+](=O)[O-])s3)C2=O)cc1`?
PAFAH1B2 FP inh: 33.0; PAFAH2 inh: 63.4; ABHD4 inh: inactive; pPAFAH FP inh: 31.1; HTRA1 inh: inactive; PAFAH1B3 FP inh: 46.5

How did CC(C)(C#CC(=O)O)OOC(c1ccccc1)(c1ccccc1)c1ccccc1 do in these assays?
PAFAH1B2 FP inh: inactive; PAFAH2 inh: inactive; ABHD4 inh: inactive; pPAFAH FP inh: 31.2; HTRA1 inh: inactive; PAFAH1B3 FP inh: inactive

How did Cc1cc(C)n(-c2ccc(NN=C(C#N)C#N)cc2)n1 do in these assays?
PAFAH1B2 FP inh: inactive; PAFAH2 inh: inactive; ABHD4 inh: inactive; pPAFAH FP inh: 27.9; HTRA1 inh: inactive; PAFAH1B3 FP inh: inactive

What do the screens show for `O=c1[nH]c(=O)n(-c2cccc(F)c2)c(O)c1/C=C1\C=Nc2ccccc21`?
PAFAH1B2 FP inh: 25.4; PAFAH2 inh: inactive; ABHD4 inh: inactive; pPAFAH FP inh: inactive; HTRA1 inh: inactive; PAFAH1B3 FP inh: inactive

Results for O=C1NC(=O)N(Cc2ccc(F)cc2)C(=O)/C1=C\c1ccc([N+](=O)[O-])s1 ?
PAFAH1B2 FP inh: 34.3; PAFAH2 inh: 55.5; ABHD4 inh: inactive; pPAFAH FP inh: 25.8; HTRA1 inh: 42.6; PAFAH1B3 FP inh: inactive

What do the screens show for `COC(=O)C1=C(c2ccccc2)C[C@@H]2CC[C@H]1N2C(=O)NCc1ccc(C(F)(F)F)cc1`?
PAFAH1B2 FP inh: inactive; PAFAH2 inh: inactive; ABHD4 inh: inactive; pPAFAH FP inh: inactive; HTRA1 inh: inactive; PAFAH1B3 FP inh: inactive

Results for CCS(=O)(=O)NC(C)c1nnc2n1-c1ccc(Br)cc1C(c1ccccc1Cl)=NC2 (stereo unspecified) ?
ABHD4 inh: inactive; pPAFAH FP inh: inactive

What do the screens show for `COc1cccc(N2C(=O)NC(=O)/C(=C/c3ccc([N+](=O)[O-])s3)C2=O)c1`?
PAFAH1B2 FP inh: 33.1; PAFAH2 inh: 49.0; ABHD4 inh: inactive; pPAFAH FP inh: 33.2; HTRA1 inh: inactive; PAFAH1B3 FP inh: 45.8

Results for c1ccc2c3c(ccc2c1)OCC1CONC31 (stereo unspecified) ?
ABHD4 inh: inactive; pPAFAH FP inh: inactive

Results for CC(C)OCCCNC(=O)c1c(N)n(CC2CCCO2)c2nc3ccccc3nc12 (stereo unspecified) ?
PAFAH1B2 FP inh: 26.2; PAFAH2 inh: inactive; ABHD4 inh: inactive; pPAFAH FP inh: inactive; HTRA1 inh: inactive; PAFAH1B3 FP inh: 55.3

Results for Cc1cccc(CC(c2cccc(C)c2)N(C)C)c1 (stereo unspecified) ?
PAFAH1B2 FP inh: inactive; PAFAH2 inh: inactive; ABHD4 inh: inactive; HTRA1 inh: inactive; PAFAH1B3 FP inh: inactive

Results for Cc1ccc(N2C(=O)/C(=C/c3ccc(CN(CCC#N)S(C)(=O)=O)o3)C(=O)NC2=S)cc1 ?
PAFAH1B2 FP inh: inactive; PAFAH2 inh: 33.1; pPAFAH FP inh: 27.7; HTRA1 inh: inactive; PAFAH1B3 FP inh: inactive

Results for O=C(CN1C(=O)[C@@H](Cc2c[nH]c3ccccc23)N=C(c2ccccc2)c2ccccc21)NC1CCCCC1 ?
ABHD4 inh: inactive

Results for N#Cc1ccc2nc(-c3ccc(CN4CCC(n5c(=O)[nH]c6cc(Cl)ccc65)CC4)cc3)c(-c3ccccc3)nc2c1 ?
ABHD4 inh: inactive

Results for COC(=O)C1=C(c2ccc(OC(F)(F)F)cc2)C[C@@H]2CC[C@H]1N2C(=O)NCCc1ccccc1 ?
PAFAH1B2 FP inh: inactive; PAFAH2 inh: inactive; ABHD4 inh: inactive; pPAFAH FP inh: 30.2; HTRA1 inh: inactive; PAFAH1B3 FP inh: inactive

Results for CCOc1ccc(-n2c(O)c(C=Nc3ccc(N(CC)CC)cc3)c(=O)[nH]c2=O)cc1 ?
PAFAH1B2 FP inh: inactive; PAFAH2 inh: inactive; ABHD4 inh: inactive; pPAFAH FP inh: inactive; HTRA1 inh: inactive; PAFAH1B3 FP inh: inactive

What do the screens show for `O=C1NC(=O)N(Cc2ccc(F)cc2)C(=O)/C1=C\c1ccc(N2CCCC2)cc1`?
PAFAH1B2 FP inh: inactive; PAFAH2 inh: inactive; ABHD4 inh: inactive; pPAFAH FP inh: 26.4; HTRA1 inh: inactive; PAFAH1B3 FP inh: inactive

Screening results as filed in PubChem.
